FN deposition inh: fibronectin deposition inhibition; AH1F fibroblasts, Alexa488-fibronectin deposition fluorescence, overnight; inhibition, % at 12.6 µM; 350,000 tested, 0.086% active;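 active means mean inhibition across replicates of 30% or more, regardless of how many single replicates reach that level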;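 further: positive control wells lacked labelled fibronectin entirely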
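Assay system: AH1F fibroblasts assembling fluorescent fibronectin matrix; Amount: 10000 AH1F cells per well; Buffer or medium: DMEM, 2% serum; Probe or stimulus: Alexa488-fibronectin, 24 nM final in well; Doses: single compound dose, delivered by pin transfer; Incubation: 1 h adhesion, overnight exposure; Measured by: fluorescence 485/525 nm; Read-out: fibronectin deposition inhibition.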
HIV Env fusion: inhibitors of HIV Env-mediated cell fusion. inhibition, % at 12.3 µM. HeLa-JRFL Env/CEM21 cell fusion, luciferase. AID 651610. 360,000 tested, 1.1% active;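 active means mean replicate inhibition score of at least 50 and every replicate individually at or above 50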;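 further: 0% = plate neutral controls and 100% = maraviroc near 300 nM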
Vif imaging: HIV Vif inhibition; 340,000 tested, 0.35% active; HEK293T cells, Vif self-association by quenched fluorescence, imaging, 24 h; inhibition, % at 7.49 µM; in the data active means inhibition above about 50%, passing the limit was not always enough
miR122 inh: miR-122 inhibition in Huh7 cells | Huh7 miR-122 Renilla luciferase sensor, 48 h; neutral wells = 0, positive control = 100 | activation (reporter increase), % at 12.5 µM | 340,000 tested, 0.3% active | AID 602342;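 active means mean replicate activation score at least 90 and every replicate individually at or above 90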;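 further: higher luciferase means less miR-122 activity so hits act as miR-122 inhibitors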
Ecoli rRNA inh: selective bacterial rRNA inhibition in E. coli; E. coli WT GFP vs humanized-ribosome RFP mutants, fluorescence, 24 h; stronger effect = lower value; DMSO median 0, no signal -100; GFP signal change (wild-type ribosome), % (test concentration not listed); 350,000 tested, 1.6% active; AID 720706;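 active means significant combined selectivity score with lowered wild-type GFP, culture density cut under 30%, mutant RFP and density less affected; inactive means any of these conditions unmet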
S100A4 inh HTS: S100A4-myosin IIA interaction inhibition; P26447; S100A4/TAMRA-MyoIIA peptide fluorescence polarization; inhibition, % at 10.7 µM; 360,000 tested, 0.14% active; AID 652163;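 active means mean inhibition of at least 70% across replicates, with every replicate also reaching that level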
Target sequence (P26447 whole entry, looked up): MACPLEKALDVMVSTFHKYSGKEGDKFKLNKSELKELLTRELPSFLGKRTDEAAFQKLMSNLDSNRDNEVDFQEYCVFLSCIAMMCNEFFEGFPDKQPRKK
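Assay system: human S100A4 monomer with TAMRA-labelled myosin IIA peptide / Buffer or medium: Calcium-containing HEPES buffer, pH 7.2 / Reagent: TAMRA-labelled myosin IIA heavy-chain peptide probe, 5 nM / Compound: one dose per compound / Timing: polarization read 5 min after assay mix addition, stable 5–60 min / Benchmarks: neutral control DMSO, positive control TFP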
* marks the source's active call; other numbers are inactive results; [ ] = dose if it differs, or a comment. Rows were chosen to be rich in hits. Some 2.6% of all compounds tested hit in one or more screens of this group.

What do the screens show for `CC1=C(C(=O)OCC2CCCCC2)C(c2cccc(O)c2)NC(=O)N1` (stereo unspecified)?
Vif imaging: -2.7; miR122 inh: -5.1

What do the screens show for `CC(C(=O)Nc1ccc(O)cc1)c1cccc(C(=O)c2ccccc2)c1` (stereo unspecified)?
FN deposition inh: -3.4; HIV Env fusion: 36.2; Vif imaging: 5.4; miR122 inh: -2.2; Ecoli rRNA inh: -36.8*; S100A4 inh HTS: -2.2

Results for O=C(O)Cc1ccc(C(=O)c2ccc(Cl)cc2)s1 ?
FN deposition inh: 2.6; HIV Env fusion: 19.0; Vif imaging: -0.9; miR122 inh: 1.2

Results for CCc1ccc([C@H]2[C@@H]3C(=O)C[C@@H]4C(=O)N(CC)C(=O)[C@@H]4[C@@H]3CN2S(=O)(=O)c2ccc(C)cc2)cc1 ?
FN deposition inh: -12.7; HIV Env fusion: 53.9; miR122 inh: -2.6; Ecoli rRNA inh: 12.4; S100A4 inh HTS: -8.9

How did COC(=O)CN1C(=S)N(c2ccc(Cl)cc2)C(=O)C1CC(=O)Nc1ccc(F)cc1 (stereo unspecified) do in these assays?
FN deposition inh: 0.1; HIV Env fusion: -1.8; Vif imaging: -2.4; Ecoli rRNA inh: -24.9*; S100A4 inh HTS: 0.5

What do the screens show for `C[C@H](CO)N1C[C@H](C)[C@H](CN(C)S(=O)(=O)c2ccccc2)Oc2ccc(NC(=O)Nc3cccc4ccccc34)cc2C1=O`?
HIV Env fusion: 12.7[16.7 µM]; miR122 inh: -9.3[16.7 µM]; Ecoli rRNA inh: -1.6; S100A4 inh HTS: -18.3

What do the screens show for `C[C@H](CO)N1C[C@H](C)[C@@H](CN(C)Cc2ccc(C(F)(F)F)cc2)Oc2ccc(NS(=O)(=O)c3ccc(Cl)cc3)cc2CC1=O`?
FN deposition inh: -11.6; HIV Env fusion: 69.0*[16.7 µM]; miR122 inh: -30.6[16.7 µM]; Ecoli rRNA inh: 2.2; S100A4 inh HTS: -12.5

How did CCOC(=O)N1CCN(C(=O)C[C@H]2C[C@@]3(C(=O)OC)C(=C[C@H](C(C)(C)C)O[C@@H]3C)N(CCC3=CCCCC3)C2=O)CC1 do in these assays?
FN deposition inh: -3.5; HIV Env fusion: 97.7*; Ecoli rRNA inh: 3.4; S100A4 inh HTS: -1.0

What do the screens show for `O=C(O)[C@H](Cc1ccccc1)N1C(=O)c2c(Cl)c(Cl)c(Cl)c(Cl)c2C1=O`?
FN deposition inh: -12.2; HIV Env fusion: -6.3; Vif imaging: -1.4; Ecoli rRNA inh: -39.2*; S100A4 inh HTS: 3.1

What do the screens show for `Cc1cc(OCc2cc(C(=O)N3CCN(CC4CC4)CC3)no2)cc(C)c1Cl`?
FN deposition inh: -1.3; HIV Env fusion: 1.7; Vif imaging: 3.6; miR122 inh: 5.1; Ecoli rRNA inh: -28.7; S100A4 inh HTS: -3.1

What do the screens show for `Cc1ccc(S(=O)(=O)N2C[C@H]3[C@H]4C(=O)N(c5ccccc5)C(=O)[C@H]4C[C@H](OC(=O)Nc4c(C)noc4C)[C@@]3(O)C2)cc1`?
FN deposition inh: 13.1; HIV Env fusion: 8.6; Vif imaging: 8.3; miR122 inh: 0.8; Ecoli rRNA inh: -2.8*; S100A4 inh HTS: -2.5

What do the screens show for `C(=N\Nc1nc2ccccc2[nH]1)/c1ccccn1`?
FN deposition inh: 12.7; HIV Env fusion: 20.2; Vif imaging: -0.5; Ecoli rRNA inh: 12.1; S100A4 inh HTS: -2.6

Results for O=C(Nc1ccc(S(=O)(=O)Nc2nccs2)cc1)c1cc(-c2ccccc2Cl)nc2ccccc12 ?
Vif imaging: -11.3; miR122 inh: 104.3*

What do the screens show for `CC(=O)C(=Cc1ccc(Cl)cc1)C(=O)c1ccccc1`?
FN deposition inh: -11.2; HIV Env fusion: -228.0; Vif imaging: 8.8; Ecoli rRNA inh: -35.0*; S100A4 inh HTS: 3.9

How did O=C(CCN1CCCCC1)NCC[C@H]1CC[C@H](NS(=O)(=O)c2cccc(F)c2)[C@@H](CO)O1 do in these assays?
FN deposition inh: -4.7; HIV Env fusion: 15.2[16.7 µM]; Ecoli rRNA inh: -1.6; S100A4 inh HTS: -3.5

What do the screens show for `CC(C)C(=O)N=C1SC2CS(=O)(=O)CC2N1Cc1ccccc1` (stereo unspecified)?
FN deposition inh: 2.6; HIV Env fusion: -5.3; Vif imaging: 54.9*; miR122 inh: 3.1; Ecoli rRNA inh: -0.8; S100A4 inh HTS: 7.0

What do the screens show for `O=C(C[C@@H]1CC[C@H](NC(=O)C2CCOCC2)[C@H](CO)O1)Nc1ccccc1`?
Ecoli rRNA inh: 1.4; S100A4 inh HTS: -3.6

Results for Cc1ccccc1S(=O)(=O)NC(=O)C1(C)CCN1C(=O)CCc1ccc(Cl)cc1Cl (stereo unspecified) ?
FN deposition inh: 4.5; HIV Env fusion: 71.0*; Vif imaging: 0.6; miR122 inh: -2.7; Ecoli rRNA inh: -14.5; S100A4 inh HTS: 2.0

How did Fc1ccc(-c2nnc(-c3ccc4ccccc4c3)o2)cc1 do in these assays?
HIV Env fusion: inactive; Vif imaging: 3.6; miR122 inh: -9.0; Ecoli rRNA inh: -6.9*; S100A4 inh HTS: 5.1

What do the screens show for `Cn1ccc2c(-c3ccc(CO)cc3)cc3c(c21)C1CCC3C1` (stereo unspecified)?
FN deposition inh: -1.4; HIV Env fusion: 20.8; miR122 inh: 4.5; Ecoli rRNA inh: -30.4*; S100A4 inh HTS: -7.4

Results for Cc1ccc(-c2nnc(Nc3ccc(CC(N)=O)cc3)c3ccccc23)cc1S(=O)(=O)NCC1CCCO1 (stereo unspecified) ?
FN deposition inh: -10.4; HIV Env fusion: 4.4; Vif imaging: 7.4; Ecoli rRNA inh: -30.7*; S100A4 inh HTS: -4.3

How did O=C(N[C@@H]1CC[C@@H](CCNS(=O)(=O)c2ccc(F)cc2)O[C@H]1CO)c1cnccn1 do in these assays?
FN deposition inh: 3.2; HIV Env fusion: -24.9[16.7 µM]; Ecoli rRNA inh: 2.5; S100A4 inh HTS: 20.0

What do the screens show for `Cc1cc(Br)ccc1SCC(=O)OCC(=O)NCc1ccco1`?
FN deposition inh: 1.7; HIV Env fusion: -6.9; Vif imaging: 1.8; miR122 inh: -5.2; Ecoli rRNA inh: -17.7*; S100A4 inh HTS: -3.0

What do the screens show for `CN(C)c1nc(NCc2ccccc2)nc(SCC(=O)Nc2ccc(Cl)c(Cl)c2)n1`?
FN deposition inh: -9.5; HIV Env fusion: 57.1*; Vif imaging: -5.5; miR122 inh: 4.7

What do the screens show for `COC(=O)N/N=C/c1cn(Cc2ccccc2Cl)c2ccccc12`?
FN deposition inh: 13.1; HIV Env fusion: 22.2; Vif imaging: -4.4; Ecoli rRNA inh: -25.8*; S100A4 inh HTS: 0.4

Results for COc1ccc2c3c(n(C)c2c1)[C@@H](CO)N(Cc1ccccc1F)CC31CCN(C(C)=O)CC1 ?
Ecoli rRNA inh: 4.5

What do the screens show for `COc1ccc(S(=O)(=O)N(C)C[C@@H]2OCCCC[C@H](C)Oc3ccc(NC(=O)c4ccncc4)cc3C(=O)N([C@H](C)CO)C[C@H]2C)cc1`?
FN deposition inh: 6.6; HIV Env fusion: 5.8[16.7 µM]; miR122 inh: 8.2[16.7 µM]; Ecoli rRNA inh: -3.4; S100A4 inh HTS: -14.9

High-throughput results: PubChem, Broad Institute
